Measurements as given in BindingDB's records for doi:10.1016/j.bmcl.2009.02.010 (Konkuk University, 2009).

What was measured:
[1] = target: T1, Replicase polyprotein 1ab (Severe acute respiratory syndrome coronavirus, UniProt P0C6X7); assay: Inhibition of ATPase activity of SCV helicase assessed as phosphate release by colorimetric assay
How it was run: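 Purified SCV NTPase/helicase (400 nM in 50 mM Tris/HCl pH 6.6) preincubated with compounds for 5 min at rt. Stopped with malachite green/molybdate reagent in 1 M HCl. A620 read after 5 min, with phosphate from a standard curve.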

[2] = target: T1, Replicase polyprotein 1ab; assay: Inhibition of SCV helicase assessed as duplex-DNA unwinding by FRET based assay
How it was run: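 Substrate was 25-bp dsDNA with a 20-dT 5′-overhang. SCV helicase (150 nM in 20 mM HEPES pH 7.4) preincubated with compounds for 5 min at rt. Started with 5X reaction solution (5 mM MgCl2, 45 mM ATP, 25 mM DTT, 100 nM dsDNA substrate as 5X concentrations), then 2 min at 37 °C. Stopped with EDTA plus unmodified trap oligomer, with FRET read-out.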

Row | SMILES | IC50 [1] [µM] | IC50 [2] [µM]
1 | O=C(O)C(=O)CC(=O)c1ccccc1OCc1ccccc1 | > 50 | > 50
2 | O=C(O)C(=O)CC(=O)c1cccc(OCc2ccccc2)c1 | > 50 | > 50
3 | O=C(O)C(=O)CC(=O)c1ccc(OCc2ccc(Cl)cc2)cc1 [4-(4-(4-chlorobenzyloxy)phenyl)-2-hydroxy-4-oxobut-2-enoic acid] | > 50 | > 50
